This passage reports IC50 results from ChEMBL document CHEMBL1138555, “N-acylated and N,N'-diacylated imidazolidine-2-thione derivatives and N,N'-diacylated tetrahydropyrimidine-2(1H)-thione analogues: synthesis and antiproliferative activity” (Eur J Med Chem, 2009).

The subject of the assay is MT4. Briefly: Antiproliferative activity against human MT4 cells assessed as reduction of growth by MTT assay. It is filed as functional, cell-based. Summed up: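 MT-4 lymphoblastoid T cells (ATCC) in RPMI 1640 with 10% FCS, penicillin/streptomycin, checked for mycoplasma. 1 × 10⁴ mock-infected cells per well with serial dilutions from a 100 mM DMSO stock. Incubated 4 days at 37 °C, viable cells counted by MTT. IC50 versus untreated controls by linear regression. Mean of three separate experiments.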
(In general: Tetrazolium dyes change colour on reduction, which living cells bring about.)

Usually IC50 stands for the midpoint of a concentration-inhibition curve.

Regarding `O=C(c1cccc(Cl)c1)N1CCN(C(=O)c2cccc(Cl)c2)C1=S`, the IC50 amounted to 35 µM.
Next, `O=C(c1ccccc1Cl)N1CCCN(C(=O)c2ccccc2Cl)C1=S`: above 100 µM; `CCOC(=O)/C(=C/N1CCN(C(=O)c2ccco2)C1=O)C(=O)c1ccccc1`: 43 µM; `CC(=O)/C(=C/N1CCN(C(=O)c2ccco2)C1=O)C(=O)c1ccccc1`: above 100 µM.
To `O=C(c1ccccc1)N1CCN(C(=O)c2ccccc2)C1=S` belongs 94 µM; to `O=C(c1cc(Cl)cc(Cl)c1)N1CCCN(C(=O)c2cc(Cl)cc(Cl)c2)C1=S`, 30 µM.
Next, `O=C(c1ccco1)N1CCCN(C(=O)c2ccco2)C1=S`: 36 µM; `O=C(c1ccccc1Cl)N1CCN(C(=O)c2ccccc2Cl)C1=S`: 54 µM.
Turning to `COc1ccc(C(=O)N2CCN(C(=O)c3ccc(OC)cc3)C2=S)cc1`, the IC50 is above 100 µM.
Next, `O=C(c1ccccc1)N1CCCN(C(=O)c2ccccc2)C1=S`: above 100 µM.
Next, `O=C(c1ccc(Cl)cc1Cl)N1CCCN(C(=O)c2ccc(Cl)cc2Cl)C1=S`: above 100 µM; `CC(C)(C)C(=O)N1CCN(C=O)C1=S`: 43 µM; `CC(C)(C)c1ccc(C(=O)N2CCN(C(=O)c3ccc(C(C)(C)C)cc3)C2=S)cc1`: above 100 µM.
As to `O=CN1CCN(C(=O)c2ccccc2)C1=S`, the IC50 is 12 µM.
Next, `O=C(c1cccc([N+](=O)[O-])c1)N1CCN(C(=O)c2cccc([N+](=O)[O-])c2)C1=S`: above 100 µM; `Cc1ccccc1C(=O)N1CCN(C(=O)c2ccccc2C)C1=S`: above 100 µM.
